Where a name gives a salt, the structure may show the parent alone.
Experiments:
[1] = cited from earlier work
[2] = tested on: MCF-7 cells; experiment: Live and dead assay by flow cytometry; type: cell-based, human; details: 15 nM, positive control, PI staining
In short: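 MCF-7 cells (0.8 × 10^6) were exposed to vehicle, 3 or 6 μM test compound, or 15 nM vinblastine (positive control) for 48 h. Cells were stained with propidium iodide and live and dead percentages were counted by flow cytometry. Values are mean ± SD of three experiments.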

| Compound | Solubility in water [1] | dead % [2] [%] | live % [2] [%] |
| --- | --- | --- | --- |
| COc1ccc(/C=C\c2cc(OC)c(OC)c(OC)c2)cc1O [CA-4, combretastatin A-4] | poorly soluble in water | – | – |
| CC[C@]1(O)C[C@@H]2CN(CCc3c([nH]c4ccccc34)[C@@](C(=O)OC)(c3cc4c(cc3OC)N(C)[C@H]3[C@@](O)(C(=O)OC)[C@H](OC(C)=O)[C@]5(CC)C=CCN6CC[C@]43[C@@H]65)C2)C1 [Vinblastine, Vinblastine sulfate] | – | 83 ± 6 | 18 ± 6 |

From PMC6044759 (ACS Omega, 2018)
